Assay results as given in ChEMBL document CHEMBL1152486, “Synthesis and antitumor activity of optically active thiourea and their 2-aminobenzothiazole derivatives: a novel class of anticancer agents” (Eur J Med Chem, 2009).
pIC50: −log10 of the molar value.

Key:
Format in all cases: functional, cell-based
[1] = Cytotoxicity against mouse EAC after 24 hrs by MTT assay; conditions: Ehrlich
How it was run: (§1)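 Standard MTT, 24 h exposure. Cells plated at 10^4/well and allowed 24 h to attach, then exposed to 1–100 μM compound (dissolved in 0.1% DMSO, diluted in medium; vehicle controls 0.1% DMSO). MTT 1 mg/ml for 4 h at 37 °C, formazan dissolved in DMSO, absorbance read at 540 nm. IC50 taken as concentration giving 50% growth inhibition; triplicate.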

[2] = test system: MCF7; test: Cytotoxicity against human MCF7 cells after 24 hrs by MTT assay; how it was run: as §1
[3] = test system: HeLa; test: Cytotoxicity against human HeLa cells after 24 hrs by MTT assay; how it was run: as §1
[4] = test system: MCF7; test: Cytotoxicity against human MCF7 cells by MTT assay
How it was run: (§2)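 MCF-7 time-course MTT. Cells seeded at 5 × 10^3/well and exposed to 1–50 μM compound. Percentage cytotoxicity and IC50 determined at 24, 48 and 72 h of drug incubation. MTT read-out at 540 nm after formazan solubilization in DMSO.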

[5] = test system: MCF7; test: Cytotoxicity against human MCF7 cells after 48 hrs by MTT assay; conditions: MCF7, 48 h; how it was run: as §2
[6] = test system: MCF7; test: Cytotoxicity against human MCF7 cells after 72 hrs by MTT assay; conditions: MCF7, 72 h; how it was run: as §2
[7] = test system: MCF7; test: DNA damaging activity in human MCF7 cells assessed as increase in tail moment after 24 hrs by alkaline comet assay
How it was run: (§3)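 Alkaline comet assay in MCF-7 after 24 h exposure to 5–50 μM. About 20,000 cells embedded in 0.75% low-melt agarose over a 1.5% agarose layer. Alkaline unwinding 1 h, then electrophoresis at pH 13 for 20 min, 16 V. Ethidium bromide staining; ~50 cells scored per slide, two slides per concentration; means ± SEM.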

[8] = test system: MCF7; test: DNA damaging activity in human MCF7 cells assessed as elongated tail length after 24 hrs by alkaline comet assay; how it was run: as §3
[9] = test system: MCF7; test: DNA damaging activity in human MCF7 cells assessed as olive tail moment after 24 hrs by alkaline comet assay; how it was run: as §3
[10] = test system: MCF7; test: DNA damaging activity in human MCF7 cells assessed as tail DNA content after 24 hrs by alkaline comet assay; how it was run: as §3

SMILES	pIC50 [1]	IC50 [2]	pIC50 [3]	further results
CC(Nc1nc2cc(Cl)c(F)cc2s1)c1ccc(F)cc1 (single isomer, unassigned)	4.45	Dose-dependent effect	4.21	–
COc1cccc2c1C(=O)c1c(O)c3c(c(O)c1C2=O)C[C@@](O)(C(=O)CO)C[C@@H]3O[C@H]1C[C@H](N)[C@H](O)[C@H](C)O1 [DOXORUBICIN]	5.38	Dose-dependent effect	–	–
C[C@@H](NC(=S)Nc1ccc(F)c(Cl)c1)c1ccc(F)cc1	4.52	Dose-dependent effect	4.15	–
Fc1ccc(NC(=S)NC2CCCCC2OCc2ccccc2)cc1Cl (stereo not drawn)	4.97	Dose-dependent effect	4.47	IC50 ([4]; TDE = time-dependent effect): tde; pIC50 [5]: 4.89; pIC50 [6]: 5.06
COc1ccc(C(C)Nc2nc3cc(Cl)c(F)cc3s2)cc1 (single isomer, unassigned)	4.12	Dose-dependent effect	–	–
CCCCCC[C@@H](C)Nc1nc2cc(Cl)c(F)cc2s1	4.61	Dose-dependent effect	4.32	IC50 ([4]; TDE = time-dependent effect): tde; pIC50 [5]: 4.60; pIC50 [6]: 4.82
CC(Nc1nc2cc(Cl)c(F)cc2s1)c1ccccc1 (single isomer, unassigned)	4.44	Dose-dependent effect	4.23	–
CC(Nc1nc2cc(Cl)c(F)cc2s1)C1CCCCC1 (single isomer, unassigned)	4.53	Dose-dependent effect	4.14	–
CCC(Nc1nc2cc(Cl)c(F)cc2s1)c1ccccc1 (single isomer, unassigned)	4.49	Dose-dependent effect	4.27	–
C[C@@H](NC(=S)Nc1ccc(F)c(Cl)c1)c1ccc(Cl)cc1	4.76	Dose-dependent effect	4.37	IC50 [4]: tde; pIC50 [5]: 4.79; pIC50 [6]: 4.94; Activity [7]: Dose-dependent effect; Activity [8]: Dose-dependent effect; Activity [9]: Dose-dependent effect; Activity [10]: Dose-dependent effect
COc1ccc([C@@H](C)NC(=S)Nc2ccc(F)c(Cl)c2)cc1	4.34	Dose-dependent effect	4.11	–
C[C@@H](Nc1nc2cc(Cl)c(F)cc2s1)c1ccc(Cl)cc1	4.59	Dose-dependent effect	4.16	–
CC[C@@H](NC(=S)Nc1ccc(F)c(Cl)c1)c1ccccc1	4.10	Dose-dependent effect	–	–
CCCCCC[C@@H](C)NC(=S)Nc1ccc(F)c(Cl)c1	4.59	Dose-dependent effect	4.31	–
Fc1cc2sc(N[C@@H]3CCCC[C@@H]3OCc3ccccc3)nc2cc1Cl	4.69	Dose-dependent effect	4.22	–
C[C@@H](NC(=S)Nc1ccc(F)c(Cl)c1)c1ccccc1	4.63	Dose-dependent effect	4.18	–
